What was measured:
P2Y purinoceptor 2 = P2Y purinoceptor 2 (Homo sapiens, UniProt P41231); test: Inhibitory concentration against P2Y2 receptor expressed in 1321N1 astrocytoma Cells; (n=3)
P2X purinoceptor 3 = molecular target: T1, P2X purinoceptor 3 (Rattus norvegicus, UniProt P49654); test: Inhibitory concentration against rat P2X purinoceptor 3 expressed in Xenopus laevis oocytes; type: functional, cell-based, Oocyte
T1 sequence (P49654 whole entry): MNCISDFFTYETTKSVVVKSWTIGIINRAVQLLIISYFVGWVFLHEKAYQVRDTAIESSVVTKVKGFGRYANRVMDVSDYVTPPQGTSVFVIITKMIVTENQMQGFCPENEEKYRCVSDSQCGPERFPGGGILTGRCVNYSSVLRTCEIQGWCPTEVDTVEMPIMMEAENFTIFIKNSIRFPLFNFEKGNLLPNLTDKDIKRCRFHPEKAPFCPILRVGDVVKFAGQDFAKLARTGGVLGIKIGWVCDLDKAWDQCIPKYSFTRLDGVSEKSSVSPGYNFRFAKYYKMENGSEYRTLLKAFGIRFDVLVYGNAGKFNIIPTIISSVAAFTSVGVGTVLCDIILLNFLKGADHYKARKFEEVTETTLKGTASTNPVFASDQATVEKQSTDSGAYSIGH
Method in brief: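 Two-electrode voltage clamp on Xenopus laevis oocytes expressing recombinant rat or human P2X subtypes, recording receptor-mediated currents. IC50 values came from nonlinear least-squares Hill fits to pooled concentration-inhibition data; mean ± SEM from at least three experiments.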

P2Y purinoceptor 1 [1] = molecular target: T2, P2Y purinoceptor 1 (Homo sapiens, UniProt P47900); test: Inhibitory concentration against P2Y purinoceptor 1 expressed in 1321N1 astrocytoma Cells; (n=3)
T2 sequence (P47900 whole entry): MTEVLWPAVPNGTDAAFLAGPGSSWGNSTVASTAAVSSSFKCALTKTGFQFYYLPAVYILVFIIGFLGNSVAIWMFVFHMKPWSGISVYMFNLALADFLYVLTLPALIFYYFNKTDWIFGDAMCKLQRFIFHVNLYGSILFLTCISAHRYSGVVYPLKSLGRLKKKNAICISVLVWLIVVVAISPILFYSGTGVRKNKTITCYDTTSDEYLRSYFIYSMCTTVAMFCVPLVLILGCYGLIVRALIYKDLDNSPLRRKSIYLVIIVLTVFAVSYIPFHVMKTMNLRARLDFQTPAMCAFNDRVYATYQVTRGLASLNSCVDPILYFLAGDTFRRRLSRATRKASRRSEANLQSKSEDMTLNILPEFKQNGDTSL

P2Y purinoceptor 11 [2] = molecular target: T3, P2Y purinoceptor 11 (Homo sapiens, UniProt Q96G91); test: Inhibitory concentration against P2Y11 receptor expressed in 1321N1 astrocytoma Cells; (n=7)
T3 sequence (Q96G91 whole entry): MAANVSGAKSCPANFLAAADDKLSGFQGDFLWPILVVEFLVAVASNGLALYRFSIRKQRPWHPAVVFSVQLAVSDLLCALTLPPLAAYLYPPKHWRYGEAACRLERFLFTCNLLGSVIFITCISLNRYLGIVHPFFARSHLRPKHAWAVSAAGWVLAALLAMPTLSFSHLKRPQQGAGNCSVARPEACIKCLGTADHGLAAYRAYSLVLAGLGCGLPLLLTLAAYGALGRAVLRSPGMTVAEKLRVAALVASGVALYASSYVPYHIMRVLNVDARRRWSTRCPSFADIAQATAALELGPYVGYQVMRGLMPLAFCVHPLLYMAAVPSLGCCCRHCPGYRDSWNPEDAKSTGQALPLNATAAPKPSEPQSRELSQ
Method in brief: (§1)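 Human P2Y11 stably expressed in 1321N1 astrocytoma cells (G418 selection), loaded with Oregon Green 488 BAPTA-1/AM (3 µM, 60 min, 25 °C) in Krebs-HEPES. Compound preincubated 30 min at 37 °C before injection of 1 µM ATPγS. Ca2+ fluorescence read at ex 485/em 520 nm for 30 s. IC50 from concentration-inhibition curves; independent experiments each run in triplicate.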

[3] = molecular target: T4, P2Y purinoceptor 11 (Homo sapiens) (UniProt Q96G91); test: Relative potency was measured against P2Y purinoceptor 11; type: functional
T4 sequence (whole entry): T3 sequence (Q96G91 whole entry)

P2Y purinoceptor 11 [4] = molecular target: T3, P2Y purinoceptor 11; test: Inhibitory concentration against P2Y purinoceptor 11 expressed in 1321N1 astrocytoma cells; n=7; type: cell-based; method in brief: as §1
P2Y purinoceptor 1 [5] = molecular target: T2, P2Y purinoceptor 1; test: Percent inhibition of agonist-induced calcium mobilization at P2Y purinoceptor 1 recombinantly expressed in human HEK293 cells at 100 uM dose; type: functional, cell-based; settings: in the assay text read “native in” for “recombinantly expressed in”
Method in brief: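 Single 100 µM antagonist dose, preincubated 30 min at 37 °C, in a Ca2+ fluorescence assay (Oregon Green 488 BAPTA-1/AM). Agonists: 31.6 nM 2-MeSADP for native P2Y1 and 3.16 µM UTP for native P2Y2, both in HEK293 cells; 1 µM ATPγS for recombinant P2Y11 in 1321N1 cells. Response expressed as % of agonist control; mean ± SEM, n ≥ 3.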

[6] = molecular target: P2X purinoceptor 4 (Rattus norvegicus) (UniProt P51577); test: Inhibitory concentration against rat P2X purinoceptor 4 expressed in Xenopus laevis oocytes
Sequence of P2X purinoceptor 4 (Rattus norvegicus) (P51577 whole entry, looked up): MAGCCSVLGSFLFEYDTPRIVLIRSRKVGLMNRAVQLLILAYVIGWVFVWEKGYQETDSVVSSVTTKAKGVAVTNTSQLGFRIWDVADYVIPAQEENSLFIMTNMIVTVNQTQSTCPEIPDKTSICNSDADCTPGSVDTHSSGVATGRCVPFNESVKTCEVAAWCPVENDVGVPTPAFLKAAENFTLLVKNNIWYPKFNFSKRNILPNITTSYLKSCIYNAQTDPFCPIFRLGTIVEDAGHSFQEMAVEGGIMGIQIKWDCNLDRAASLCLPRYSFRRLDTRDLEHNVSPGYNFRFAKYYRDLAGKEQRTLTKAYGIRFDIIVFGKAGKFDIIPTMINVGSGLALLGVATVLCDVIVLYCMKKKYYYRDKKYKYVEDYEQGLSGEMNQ

[7] = molecular target: T4, P2Y purinoceptor 11 (Homo sapiens); test: Percent inhibition of agonist-induced calcium mobilization at P2Y purinoceptor 11 recombinantly expressed in human 1321N1 astrocytoma cells at 100 uM dose

Sequence of P2Y purinoceptor 2 (P41231 whole entry): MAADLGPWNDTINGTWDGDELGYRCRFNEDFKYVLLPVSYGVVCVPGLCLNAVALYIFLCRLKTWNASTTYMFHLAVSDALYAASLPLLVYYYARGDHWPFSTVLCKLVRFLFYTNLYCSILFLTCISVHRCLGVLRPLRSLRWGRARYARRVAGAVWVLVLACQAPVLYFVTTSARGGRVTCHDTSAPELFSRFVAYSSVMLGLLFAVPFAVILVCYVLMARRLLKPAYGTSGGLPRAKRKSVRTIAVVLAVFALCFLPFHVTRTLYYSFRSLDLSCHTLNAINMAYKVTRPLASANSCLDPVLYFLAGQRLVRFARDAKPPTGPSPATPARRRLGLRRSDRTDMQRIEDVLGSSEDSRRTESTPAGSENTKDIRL

- IC50 (P2Y purinoceptor 2): 170 µM
- IC50 (P2X purinoceptor 3): 0.776 µM
- IC50 (P2Y purinoceptor 1 [1]): 1820 µM
- IC50 (P2Y purinoceptor 11 [2]): 0.457 µM
- Rel potency [3]: 100
- Ki (P2Y purinoceptor 11 [4]): 0.0447 µM
- inhibition (P2Y purinoceptor 1 [5]): 63.3%
- IC50 [6]: > 1 µM
- inhibition [7]: 96.6%
SMILES: O=C(Nc1cccc(C(=O)Nc2cc(C(=O)Nc3ccc(S(=O)(=O)O)c4cc(S(=O)(=O)O)cc(S(=O)(=O)O)c34)ccc2F)c1)Nc1cccc(C(=O)Nc2cc(C(=O)Nc3ccc(S(=O)(=O)O)c4cc(S(=O)(=O)O)cc(S(=O)(=O)O)c34)ccc2F)c1
